Assays:
Format in all cases: functional
[1] = system: HCC 2998; assay: Cytotoxicity against human HCC2998 cells assessed as cell growth at 0.1 uM after 48 hrs by sulforhodamine B assay; details: HCC 2998, 48 h, read-out: Activity
Outline: (§1)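 Five-dose NCI panel run at 0.01, 0.1, 1, 10 and 100 µM. Cells were in RPMI 1640 with 5% FBS and 2 mM L-glutamine, seeded at 5000–40,000 cells/well and pre-incubated 24 h. Drug was diluted from a DMSO stock into medium with 50 µg/ml gentamicin. Exposure was 48 h at 37 °C, 5% CO2. Cells were fixed with cold TCA and stained with 0.4% SRB, read at 515 nm. Percent growth came from time-zero, control and test absorbances.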

[2] = system: IGROV-1; assay: Growth inhibition of human IGROV1 cells after 48 hrs by sulforhodamine B assay; details: IGROV-1, 48 h
Outline: (§2)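 Adherent NCI-60 lines were grown in RPMI 1640 with 5% FBS and 2 mM L-glutamine, plated at 5000–40,000 cells/well and preincubated 24 h. They were then exposed to five concentrations (0.01–100 µM, from a DMSO stock) for 48 h at 37 °C, 5% CO2. Cells were fixed with cold TCA (10% final, 60 min, 4 °C) and stained with 0.4% SRB. Dye was solubilized in 10 mM Tris base and A515 read. GI50 was derived from time-zero, control and treated absorbances.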

[3] = system: SW-620; assay: Cytotoxicity against human SW620 cells assessed as cell growth at 10 '-5 M after 48 hrs by sulforhodamine B assay; details: SW-620, 48 h, read-out: Activity
[4] = system: PC-3; assay: Cytotoxicity against human PC3 cells assessed as cell growth at 0.1 uM after 48 hrs by sulforhodamine B assay; details: PC-3, 48 h, read-out: Activity
[5] = system: NCI-H322M; assay: Cytotoxicity against human NCI-H322M cells assessed as cell growth at 1 uM after 48 hrs by sulforhodamine B assay; details: read-out: Activity
[6] = system: OVCAR-4; assay: Cytotoxicity against human OVCAR4 cells assessed as cell growth at 10 uM after 48 hrs by sulforhodamine B assay; details: OVCAR-4, 48 h, read-out: Activity
[7] = system: OVCAR-4; assay: Cytotoxicity against human OVCAR4 cells assessed as cell growth at 0.01 uM after 48 hrs by sulforhodamine B assay; details: OVCAR-4, 48 h, read-out: Activity
[8] = system: SK-OV-3; assay: Cytotoxicity against human SKOV3 cells assessed as cell growth at 1 uM after 48 hrs by sulforhodamine B assay; details: SK-OV-3, 48 h, read-out: Activity
[9] = system: LOX IMVI; assay: Cytotoxicity against human LOXIMVI cells assessed as cell growth at 100 uM after 48 hrs by sulforhodamine B assay; details: read-out: Activity
[10] = system: HCT-15; assay: Cytotoxicity against human HCT15 cells assessed as cell growth at 100 uM after 48 hrs by sulforhodamine B assay; details: HCT-15, 48 h, read-out: Activity; outline: as §1
[11] = system: SK-MEL-2; assay: Cytotoxicity against human SK-MEL-2 cells assessed as cell growth at 100 uM after 48 hrs by sulforhodamine B assay; details: SK-MEL-2, 48 h, read-out: Activity
[12] = system: BT-549; assay: Cytotoxicity against human BT549 cells assessed as cell growth at 0.1 uM after 48 hrs by sulforhodamine B assay; details: BT-549, 48 h, read-out: Activity
Outline: (§3)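 NCI-60 five-dose screen. Cells were grown in RPMI 1640 with 5% FBS and 2 mM L-glutamine and preincubated 24 h. Compound (DMSO stock) was tested at 0.01, 0.1, 1, 10 and 100 µM for 48 h at 37 °C. Cells were fixed in situ with cold TCA (final 10%) and stained with 0.4% SRB. A515 was read, and percent growth was calculated against time-zero and control plates.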

[13] = system: HCC 2998; assay: Cytotoxicity against human HCC2998 cells assessed as cell growth at 0.01 uM after 48 hrs by sulforhodamine B assay; details: HCC 2998, 48 h, read-out: Activity; outline: as §1
[14] = system: SK-MEL-28; assay: Cytotoxicity against human SK-MEL-28 cells assessed as cell growth at 100 uM after 48 hrs by sulforhodamine B assay; details: SK-MEL-28, 48 h, read-out: Activity
[15] = system: OVCAR-4; assay: Cytotoxicity against human OVCAR4 cells assessed as cell growth at 10 '-5 M after 48 hrs by sulforhodamine B assay; details: OVCAR-4, 48 h, read-out: Activity
[16] = system: RPMI-8226; assay: Cytotoxicity against human RPMI8226 cells assessed as cell growth at 10 uM after 48 hrs by sulforhodamine B assay; details: RPMI-8226, 48 h, read-out: Activity
[17] = system: T47D; assay: Cytotoxicity against human T47D cells assessed as cell growth at 0.01 uM after 48 hrs by sulforhodamine B assay; details: read-out: Activity
[18] = system: A498; assay: Cytotoxicity against human A498 cells assessed as cell growth at 100 uM after 48 hrs by sulforhodamine B assay; details: A498, 48 h, read-out: Activity; outline: as §3
[19] = system: M14; assay: Cytotoxicity against human M14 cells assessed as cell growth at 1 uM after 48 hrs by sulforhodamine B assay; details: M14, 48 h, read-out: Activity
[20] = system: SF-295; assay: Cytotoxicity against human SF295 cells assessed as cell growth at 1 uM after 48 hrs by sulforhodamine B assay; details: SF-295, 48 h, read-out: Activity
[21] = system: IGROV-1; assay: Cytotoxicity against human IGROV1 cells assessed as cell growth at 0.1 uM after 48 hrs by sulforhodamine B assay; details: IGROV-1, 48 h, read-out: Activity
[22] = Cytotoxicity against human Hs 578T cells assessed as cell growth at 10 '-5 M after 48 hrs by sulforhodamine B assay; details: read-out: Activity
Outline: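 Primary one-dose screen across the NCI 60-line panel at 10 µM. Cells were grown in RPMI 1640 with 5% FBS and 2 mM L-glutamine and held 24 h before drug. Drug was diluted from a DMSO concentrate. Exposure was 48 h at 37 °C, 5% CO2. Cells were fixed with TCA and stained with SRB, with absorbance read at 515 nm. Percent growth was calculated against time-zero and untreated control.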

[23] = system: UACC-62; assay: Cytotoxicity against human UACC62 cells assessed as cell growth at 10 '-5 M after 48 hrs by sulforhodamine B assay; details: UACC-62, 48 h, read-out: Activity
[24] = system: HL-60(TB); assay: Cytotoxicity against human HL-60(TB) cells assessed as cell growth at 1 uM after 48 hrs by sulforhodamine B assay; details: HL-60, 48 h, read-out: Activity
Outline: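 NCI five-dose screen on the HL-60(TB) leukaemia line, grown in RPMI 1640 with 5% FBS and 2 mM L-glutamine and plated for 24 h before dosing. DMSO stocks were diluted in medium. Cells were exposed 48 h at 37 °C, then settled cells were fixed in 16% TCA (final) and stained with SRB, absorbance 515 nm. Percent growth = (Ti−Tz)/(C−Tz)×100, or (Ti−Tz)/Tz×100 when Ti<Tz.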

[25] = system: SF-295; assay: Cytotoxicity against human SF295 cells assessed as cell growth at 0.1 uM after 48 hrs by sulforhodamine B assay; details: SF-295, 48 h, read-out: Activity
[26] = system: UACC-257; assay: Growth inhibition of human UACC257 cells after 48 hrs by sulforhodamine B assay; details: UACC-257, 48 h; for CC50: read-out: LC50 (the source's name); outline: as §2

`Cc1ccc2nc(Nc3c(C)cccc3C)sc2c1` showed a growth at 0.1 µM [1] of 90%, a GI50 [2] of 4.16 µM and an LC50 (50% net cell kill) [2] of over 100 µM. It also gave a TGI [2] of over 100 µM, a growth at 10 µM [3] of 21.6% and a growth at 0.1 µM [4] of 94%. The growth at 1 µM [5] was 91%, the growth at 10 µM [6] was 55% and the growth at 0.01 µM [7] was 97%. The growth at 1 µM [8] was 91%, the growth at 100 µM [9] was 57% and the growth at 100 µM [10] was 40%. The growth at 100 µM [11] was 53%, the growth at 0.1 µM [12] was 99% and the growth at 0.01 µM [13] was 97%. The growth at 100 µM [14] was 55%, the growth at 10 µM [15] was 63% and the growth at 10 µM [16] was 55%. The growth at 0.01 µM [17] was 94%, the growth at 100 µM [18] was 60% and the growth at 1 µM [19] was 58%. It also gave a growth at 1 µM [20] of 44%, a growth at 0.1 µM [21] of 108% and a growth at 10 µM [22] of 54.1%. The growth at 10 µM [23] was 35.7%, the growth at 1 µM [24] was 56% and the growth at 0.1 µM [25] was 88%. The GI50 [26] was over 100 µM, the TGI [26] was over 100 µM and the CC50 [26] was over 100 µM.

`Clc1cccc(Cl)c1Nc1nc2cccc(Cl)c2s1` showed a growth at 0.1 µM [1] of 87%, a GI50 [2] of 1.12 µM and an LC50 (50% net cell kill) [2] of 8.96 µM. For the same compound, the TGI [2] was 3.17 µM, the growth at 10 µM [3] was -84.9% and the growth at 0.1 µM [4] was 81%. The growth at 1 µM [5] was 76%, the growth at 10 µM [6] was -90% and the growth at 0.01 µM [7] was 94%. The growth at 1 µM [8] was 86%, the growth at 100 µM [9] was -21% and the growth at 100 µM [10] was -74%. The growth at 100 µM [11] was -44%, the growth at 0.1 µM [12] was 101% and the growth at 0.01 µM [13] was 92%. The growth at 100 µM [14] was -69%, the growth at 10 µM [15] was 6.72% and the growth at 10 µM [16] was -19%. It also gave a growth at 0.01 µM [17] of 95%, a growth at 100 µM [18] of -92% and a growth at 1 µM [19] of 73%. For the same compound, the growth at 1 µM [20] was 33%, the growth at 0.1 µM [21] was 103% and the growth at 10 µM [22] was -11.4%. The growth at 10 µM [23] was -62.9%, the growth at 1 µM [24] was 63% and the growth at 0.1 µM [25] was 82%. It also gave a GI50 [26] of 1.35 µM, a TGI [26] of 3.1 µM and a CC50 [26] of 7.09 µM.

Reference: ChEMBL document CHEMBL2040734, “Benzothiazoles: search for anticancer agents” (2012)
